Experimental findings from ChEMBL document CHEMBL1125934, “Targeting 5'-deoxy-5'-(methylthio)adenosine phosphorylase by 5'-haloalkyl analogues of 5'-deoxy-5'-(methylthio)adenosine” (J Med Chem, 1991) are described below.

The subject of data set [1] is L1210. The data set is described as follows: The concentration required to inhibit cell growth by 50% was measured on L1210 Leukemic cell line of mouse(48h after exposure). The class given is functional, cell-based. The following applies: L1210, 48 h. In outline: (§1)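 Suspension cultures in RPMI 1640 with 10% Nu Serum, seeded at 0.3×10^5 cells/mL. Compounds were dissolved fresh in DMSO, diluted in serum-free medium, and tested at 0.1-1000 µM for 48 h (about 4 doublings). Cells were counted by Coulter counter and the 50% growth-inhibitory concentration determined.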

For another data set, the system named is MOLT-4. The data set is described as follows: The concentration required to inhibit cell growth by 50% was measured on human MOLT-4 cells (96h after exposure). The class given is functional, cell-based. Conditions: MOLT-4, 96 h. In outline: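 MOLT-4 suspension culture in RPMI 1640 with 10% Nu Serum, seeded at 0.3×10^5 cells/mL. Compounds were freshly dissolved in DMSO, diluted in serum-free medium, and tested at 0.1-1000 µM for 96 h (about 4 doublings). Cells were counted electronically (Coulter) and the 50% growth-inhibitory concentration determined.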

Data set [2] relates to L1210. The data set is described as follows: Effect of compound on spermidine(SPD) polyamine pool in L1210 murine leukemia cells expressed in terms of nmol/10e6 cells. The class given is functional, Mus musculus.
The test system of data set [3] is L5178Y. The data set is described as follows: Effect of compound on putrescine(PUT) polyamine pool in L5178Y murine leukemia cells expressed in terms of nmol/10e6 cells. The class given is functional, Mus musculus.
The test system of data set [4] is L5178Y. Kind of data set: Effect of compound on spermidine(SPD) polyamine pool in L5178Y murine leukemia cells expressed in terms of nmol/10e6 cells. The class given is functional, Mus musculus.
The test system of data set [5] is L1210. The data set is described as follows: Effect of compound on spermine(SPM) polyamine pool in L1210 murine leukemia cells expressed in terms of nmol/10e6 cells. The class given is functional, Mus musculus.
In data set [6] the test system is L1210. The data set is described as follows: Effect of compound on putrescine(PUT) polyamine pool in L1210 murine leukemia cells expressed in terms of nmol/10e6 cells. Format: functional, Mus musculus.
The next data set relates to CCRF-CEM. Kind of data set: The concentration required to inhibit cell growth by 50% was measured on human CCRF-CEM cells (96h after exposure). The class given is functional, cell-based. In outline: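 CCRF-CEM cells grown in 10% horse serum, seeded at 0.3×10^5 cells/mL. Compounds were freshly dissolved in DMSO, diluted in serum-free medium, and tested at 0.1-1000 µM for 96 h (about 4 doublings). Cells were counted by Coulter counter and the concentration giving 50% growth inhibition determined.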

Data set [7] has as its system L5178Y. Kind of data set: Effect of compound on spermine(SPM) polyamine pool in L5178Y murine leukemia cells expressed in terms of nmol/10e6 cells. Format: functional, Mus musculus.
The subject of data set [8] is L5178Y. Kind of data set: The concentration required to inhibit cell growth by 50% was measured on L5178Y Leukemic cell line of mouse(48h after exposure). Format: functional, cell-based. In outline: as §1
Data set [9] deals with T1, S-methyl-5'-thioadenosine phosphorylase (Mus musculus) (UniProt Q9CQ65).
T1 sequence (whole entry): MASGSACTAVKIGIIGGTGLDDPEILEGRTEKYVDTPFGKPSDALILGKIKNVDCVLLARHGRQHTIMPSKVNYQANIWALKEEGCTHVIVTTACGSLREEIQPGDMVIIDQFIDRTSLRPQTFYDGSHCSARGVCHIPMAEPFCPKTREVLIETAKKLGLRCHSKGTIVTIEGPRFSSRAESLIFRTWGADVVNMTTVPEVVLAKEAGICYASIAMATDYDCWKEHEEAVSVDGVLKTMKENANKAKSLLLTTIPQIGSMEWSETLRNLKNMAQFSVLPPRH
The data set is described as follows: The ability to act as substrates for MTA phosphorylase activity was determined by using a mouse liver enzyme preparation. Format: functional, tissue-based. Also noted: concentration or dose not given beside the values. In outline:
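Mouse liver MTA phosphorylase preparation, spectrophotometric assay. The analogue was used as substrate and the absorbance change at λ 305 was read after a 10-min incubation. Activity is expressed relative to MTA as control substrate. Duplicate samples, agreeing within 15%.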

In data set [10] the target is Adenosylhomocysteinase (Bos taurus) (UniProt Q3MHL4). Kind of data set: Percentage enzyme activity remaining was measured by the inhibition S-adenosyl-L-homocysteine hydrolase from bovine liver at 0.01 uM.
In data set [11] the target is T2, S-methyl-5'-thioadenosine phosphorylase (Mus musculus, UniProt Q9CQ65).
T2 sequence (Q9CQ65 whole entry): T1 sequence (whole entry)
The data set is described as follows: The inhibitory constant(Ki) for MTA phosphorylase activity was determined by using a mouse liver enzyme preparation. In outline:
(§2)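 Mouse liver MTA phosphorylase preparation. Conversion of [methyl-³H]MTA to [methyl-³H]MTRP was measured in the presence of analogue. Ki was derived from Lineweaver-Burk plots. Duplicate samples, agreeing within 15%.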

Data set [12] concerns L5178Y. Kind of data set: Effect of compound on putrescine(PUT) polyamine pool in L5178Y murine leukemia cells expressed as nmol/10e6 cells. Format: functional, Mus musculus.
Compound in data set [13]: CSC[C@H]1O[C@@H](n2cnc3c(N)ncnc32)[C@H](O)[C@@H]1O
Kind of data set: The inhibitory constant for MTA phosphorylase activity was determined by using a mouse liver enzyme preparation. The class given is functional, tissue-based. In outline:
as §2

In general, IC50 refers to the concentration at which inhibition is half-maximal. For orientation: Ki means a dissociation constant, usually derived from enzyme kinetics or from competition with a known ligand. For orientation: Km means the substrate concentration at which the rate is half of its maximum.

Chain of Adenosylhomocysteinase (Bos taurus) (Q3MHL4 whole entry, looked up): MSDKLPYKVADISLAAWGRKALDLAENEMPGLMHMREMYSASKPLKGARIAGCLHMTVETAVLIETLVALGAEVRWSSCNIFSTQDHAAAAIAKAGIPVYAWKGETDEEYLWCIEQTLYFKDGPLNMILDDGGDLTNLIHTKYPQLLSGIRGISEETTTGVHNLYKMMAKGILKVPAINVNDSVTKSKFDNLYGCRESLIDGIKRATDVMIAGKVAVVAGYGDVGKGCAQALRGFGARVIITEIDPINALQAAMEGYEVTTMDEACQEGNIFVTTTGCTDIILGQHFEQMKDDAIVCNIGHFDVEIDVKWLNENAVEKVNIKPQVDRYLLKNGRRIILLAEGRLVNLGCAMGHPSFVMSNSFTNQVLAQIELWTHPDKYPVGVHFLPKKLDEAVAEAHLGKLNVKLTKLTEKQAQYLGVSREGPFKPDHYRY

`Nc1ncnc2c1ncn2C1O[C@H](CSCCF)[C@@H](O)[C@H]1O` (some centres not stated): the IC50 was determined as 150 µM in the data set with L1210 [1], 10 µM with MOLT-4, 75 µM in the data set on CCRF-CEM and 60 µM with L5178Y [8]. The Activity in the data set with L1210 [2] stood at 1.95; in the data set with L5178Y [3], 0.27 nmol/10e6 cells; with L5178Y [4] it was 1.55; in the data set with L1210 [5], 0.86; with L1210 [6] it was 0.56; in the data set with L5178Y [7] it was 1.43. In [10], the Activity worked out at 102%. In [9], this molecule showed a Control of 64%.
As to `CCCSC[C@H]1OC(n2cnc3c(N)ncnc32)[C@H](O)[C@@H]1O` (some centres not stated), the IC50 in the data set on L1210 [1] stood at 1000 µM; with MOLT-4, 45 µM; with CCRF-CEM, 160 µM; in the data set with L5178Y [8], 500 µM. Besides, the Activity with L1210 [2] is reported as 0.57; with L5178Y [3], 0.25 nmol/10e6 cells; in the data set with L5178Y [4], 1.18; in the data set with L1210 [5], 0.41; with L1210 [6], 0.26; in the data set on L5178Y [7] it was 1. For the same molecule, in data set [10], the Activity came to 100%. In [11], this molecule came in with a Ki of 1.7 µM. In data set [9], this molecule showed a Control of 102%.
As for `Nc1ncnc2c1ncn2C1O[C@H](CSCCCF)[C@@H](O)[C@H]1O` (some centres not stated), the IC50 amounted to 600 µM in the data set with L1210 [1], 25 µM with MOLT-4, 160 µM in the data set on CCRF-CEM and 600 µM in the data set on L5178Y [8]. The Activity with L1210 [2] worked out at 0.99; with L5178Y [3], 0.36 nmol/10e6 cells; in the data set on L5178Y [4] it was 1.79; in the data set with L1210 [5], 0.44; with L1210 [6], 0.34; in the data set with L5178Y [7], 1.07. This molecule also displayed an Activity in data set [10] of 97%. In data set [11], this molecule returned a Ki of 4 µM. Also, the Control in [9] was determined as 66%.
Take `Nc1ncnc2c1ncn2C1O[C@H](CSCCBr)[C@@H](O)[C@H]1O` (some centres not stated): the Control in data set [9] amounted to 38%.
The molecule `Nc1ncnc2c1ncn2C1O[C@H](CSCCCl)[C@@H](O)[C@H]1O` (some centres not stated) had a Control in data set [9] of 35%.
For the molecule `CSC[C@H]1O[C@@H](n2cnc3c(N)ncnc32)[C@H](O)[C@@H]1O` [METHYLTHIOADENOSINE], the half-inhibitory concentration (IC50) came to 850 µM in the data set with L1210 [1], 11 µM with MOLT-4, 150 µM in the data set with CCRF-CEM and 200 µM in the data set on L5178Y [8]. In addition, the Activity in the data set on L1210 [2] worked out at 1.22; in the data set on L5178Y [4], 2.79; with L1210 [5], 0.19; with L1210 [6], 1.93; in the data set with L5178Y [12], 1.85; in the data set on L5178Y [7], 0.43. In [10], the Activity was 101%. For the same molecule, in data set [9], the Control amounted to 100%.
For `Nc1ncnc2c1ncn2C1O[C@H](CSCCO)[C@@H](O)[C@H]1O` (some centres not stated), the IC50 with L1210 [1] was determined as 1000 µM; in the data set with MOLT-4, 40 µM; in the data set on CCRF-CEM, 100 µM; with L5178Y [8], 500 µM. Besides, the Activity in the data set on L1210 [2] amounted to 1.17; with L5178Y [3] it was 0.66 nmol/10e6 cells; with L5178Y [4], 1.9; in the data set on L1210 [5], 0.58; with L1210 [6] it was 0.75; with L5178Y [7] it was 1.5. The same molecule yielded a Control in data set [9] of 34%.
Consider `CCSC[C@H]1OC(n2cnc3c(N)ncnc32)[C@H](O)[C@@H]1O` (some centres not stated), for which the half-maximal inhibitory concentration (IC50) was determined as 800 µM in the data set on L1210 [1], 20 µM in the data set on MOLT-4, 200 µM with CCRF-CEM and 250 µM in the data set on L5178Y [8]. For the same molecule, the Activity with L1210 [2] came out at 1.01; in the data set with L5178Y [3], 0.69 nmol/10e6 cells; in the data set on L5178Y [4], 1.75; in the data set with L1210 [5], 0.54; with L1210 [6], 0.77; with L5178Y [7], 1.29. The molecule also displayed an Activity in [10] of 99%. For the same molecule, the affinity in [11], expressed as Ki, was 1.9 µM. The Control in [9] stood at 95%.

B1: S-methyl-5'-thioadenosine phosphorylase (Mus musculus), Q9CQ65 (protein)
chain: T1 sequence (whole entry)
Turning to B1, in data set [13], the Km was determined as 1.3 µM.
